From ChEMBL document CHEMBL2146456, “Identification and characterization of GABA(A) receptor modulatory diterpenes from Biota orientalis that decrease locomotor activity in mice” (J Nat Prod, 2011)
pEC50: −log10 of the molar value.

How the values were obtained:
Format in all cases: cell-based
[1] = Allosteric modulation of gamma-aminobutyric acid receptor A alpha1beta2gamma2S expressed in Xenopus oocytes assessed as potentiation of GABA-mediated chloride current by voltage clamp analysis; settings: Oocyte
In short: (§1)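 Oocytes were injected with α1β2γ2S, α1β3γ2S, α2β2γ2S, α3β2γ2S or α5β2γ2S cRNAs at a 1:1:10 ratio. Two-electrode voltage clamp was run 1–5 days post-injection in HEPES-buffered saline at pH 7.4. Compounds in GABA EC5–10 (3–10 μM) were given by automated fast perfusion: screening at 10 and 100 μM (n = 2), otherwise concentration series. Potentiation = I(GABA+Comp)/IGABA − 1, with nonlinear regression fits.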

Oocyte [2] = assay: Allosteric modulation of gamma-aminobutyric acid receptor A alpha1beta2gamma2S expressed in Xenopus oocytes assessed as potentiation of GABA-mediated chloride current at 0.1 to 500 uM by voltage clamp analysis relative to control
In short: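 Two-electrode voltage clamp on Xenopus oocytes injected with α1, β2, γ2S cRNA at a 1:1:10 ratio, recorded on days 1–5 at a holding potential of […]. Bath: 90 mM NaCl, 1 mM KCl, 1 mM MgCl2, 1 mM CaCl2, 5 mM HEPES pH 7.4. Compound was co-applied by fast perfusion with GABA EC5-10 (typically 3–10 μM). Potentiation was calculated as I(GABA+Comp)/IGABA − 1, and concentration-response curves were fitted by nonlinear regression.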

Oocyte [3] = assay: Allosteric modulation of gamma-aminobutyric acid receptor A alpha1beta2gamma2S expressed in Xenopus oocytes assessed as potentiation of GABA-mediated chloride current at 10 uM by voltage clamp analysis relative to control; in short: as §1
Oocyte [4] = assay: Allosteric modulation of gamma-aminobutyric acid receptor A alpha1beta2gamma2S expressed in Xenopus oocytes assessed as potentiation of GABA-mediated chloride current at 100 uM by voltage clamp analysis relative to control; in short: as §1

| SMILES | pEC50 [1] | Imax (Oocyte [2]) [%] | Imax (Oocyte [3]) [%] | Imax (Oocyte [4]) [%] |
| --- | --- | --- | --- | --- |
| Cc1ncc2n1-c1ccc(Cl)cc1C(c1ccccc1F)=NC2 [MIDAZOLAM] | 6.84 | 342 |  |  |
| C=C[C@]1(C)C=C2CC[C@H]3[C@](C)(CO)[C@@H](O)CC[C@]3(C)[C@H]2CC1 |  |  | 13.8 | 7.7 |
